ChEMBL document CHEMBL1144760, “Oxygenated cembranoids from a Formosan soft coral Sinularia gibberosa” (J Nat Prod, 2008)
The source made the active and inactive calls. No cut-off for these calls is given here.

Assays:
RAW264.7 [1] = experiment: Inhibition of LPS-induced COX2 expression in mouse RAW264.7 cells at 10 uM by immunoblot analysis relative to control; format: functional
How it was run: (§1)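 Murine RAW 264.7 macrophages were grown in DMEM with 10% heat-inactivated FBS at 37 °C and 5% CO2. Test agent (10 µM) was added 5 min before LPS (0.01 µg/mL), followed by 16 h incubation. Lysates were cleared at 20000g, and equal protein was run on SDS-PAGE and PVDF. Blots used anti-iNOS or anti-COX-2 (1:1000, 180 min RT), ECL, and a β-actin reprobe. Densitometry was expressed relative to LPS-alone (100%), as mean ± SEM, n = 6.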

RAW264.7 [2] = experiment: Inhibition of LPS-induced iNOS expression in mouse RAW264.7 cells at 10 uM by immunoblot analysis relative to control; format: functional; how it was run: as §1
HepG2 [3] = experiment: Cytotoxicity against human HepG2 cells by MTT assay; format: functional, cell-based
A549 [4] = experiment: Cytotoxicity against human A549 cells at 20 ug/mL by MTT assay; format: functional; settings: read-out: GI
MCF7 [5] = experiment: Cytotoxicity against human MCF7 cells by MTT assay; format: functional, cell-based
[6] = Cytotoxicity against human MDA-MB-23 cells by MTT assay; format: functional, cell-based
MCF7 [7] = experiment: Cytotoxicity against human MCF7 cells at 20 ug/mL by MTT assay; format: functional; settings: read-out: GI
A549 [8] = experiment: Cytotoxicity against human A549 cells by MTT assay; format: functional, cell-based
HepG2 [9] = experiment: Cytotoxicity against human HepG2 cells at 20 ug/mL by MTT assay; format: functional; settings: read-out: GI
HepG2 [10] = experiment: Cytotoxicity against human HepG2 cells at 0.5 ug/mL by MTT assay; format: functional; settings: read-out: GI
[11] = Cytotoxicity against human MDA-MB-23 cells at 0.5 ug/mL by MTT assay; format: functional; settings: read-out: GI
MCF7 [12] = experiment: Cytotoxicity against human MCF7 cells at 0.5 ug/mL by MTT assay; format: functional; settings: read-out: GI
A549 [13] = experiment: Cytotoxicity against human A549 cells at 0.5 ug/mL by MTT assay; format: functional; settings: read-out: GI

Structure (SMILES)	COX-2 protein level (% of LPS control) at 10 µM (RAW264.7 [1]) [%]	iNOS protein level (% of LPS control) at 10 µM (RAW264.7 [2]) [%]	IC50 (HepG2 [3]) [µg/mL]	inhibition of growth at 20 µg/mL (A549 [4]) [%]	IC50 (MCF7 [5]) [µg/mL]	IC50 [6] [µg/mL]	inhibition of growth at 20 µg/mL (MCF7 [7]) [%]	IC50 (A549 [8]) [µg/mL]	inhibition of growth at 20 µg/mL (HepG2 [9]) [%]	Activity (RAW264.7 [1])	Activity (RAW264.7 [2])	inhibition of growth at 0.5 µg/mL (HepG2 [10]) [%]	inhibition of growth at 0.5 µg/mL [11] [%]	inhibition of growth at 0.5 µg/mL (MCF7 [12]) [%]	inhibition of growth at 0.5 µg/mL (A549 [13]) [%]
C/C1=C/C=C(\C(C)C)[C@@H](O)C[C@]2(C)O[C@@H]2CC/C(C)=C/CC1	54	76.2	> 20	27.2	> 20	> 20	33.4	> 20	45.5	–	–	–	–	–	–
CC(=O)O[C@H]1C2=C(C(C)C)C=C(O2)[C@@H](C)CC/C=C(\C)CC[C@@H]2O[C@]21C (relative stereo) [GIBBEROSENE A]	–	–	> 20	–	> 20	> 20	41.3	> 20	< 20	–	–	–	–	–	–
CC(=O)O[C@H]1C/C(C(C)C)=C/C=C(/C)CC/C=C(\C)CC[C@@H]2O[C@@]12C (relative stereo) [GIBBEROSENE B]	–	–	> 20	–	> 20	> 20	21.5	> 20	24	inactive	inactive	–	–	–	–
C/C1=C\CC[C@]2(C)O[C@H]2/C=C(\C(C)C)C[C@H](O)[C@]2(C)O[C@H]2CC1 (relative stereo) [GIBBEROSENE C]	–	–	> 20	–	> 20	> 20	–	> 20	–	–	–	–	–	–	–
CC(=O)O[C@H]1/C=C(C(C)C)\C=C\[C@@](C)(O)CC/C=C(\C)CC[C@@H]2O[C@@]12C (relative stereo) [GIBBEROSENE D]	–	–	> 20	–	> 20	> 20	–	> 20	–	–	–	–	–	–	–
CC(=O)O[C@@H]1/C(C)=C/C[C@H](O)/C(C)=C/CC/C(C)=C\C=C(/C(C)C)[C@H]1OC(C)=O (relative stereo) [GIBBEROSENE E]	–	–	> 20	25.8	> 20	> 20	21	> 20	31.3	–	–	–	–	–	–
CC(=O)O[C@@H]1/C(C)=C/CC/C(C)=C/[C@H](O)C/C(C)=C\C=C(/C(C)C)[C@H]1OC(C)=O (relative stereo) [GIBBEROSENE F]	–	–	> 20	–	> 20	> 20	–	> 20	–	–	–	–	–	–	–
COc1cccc2c1C(=O)c1c(O)c3c(c(O)c1C2=O)C[C@@](O)(C(=O)CO)C[C@@H]3O[C@H]1C[C@H](N)[C@H](O)[C@H](C)O1 [DOXORUBICIN]	–	–	–	–	–	–	–	–	–	–	–	66.9	66.6	51.6	73.2
C/C1=C/C=C(\C(C)C)CC/C(C)=C/C(O)C/C(C)=C/CC1 (stereo unspecified) [GIBBEROSENE G]	–	–	> 20	–	> 20	> 20	–	> 20	23.3	–	–	–	–	–	–
